One series has as its system SU-DHL-1. Nature of the series: Antiproliferative activity against human SU-DHL1 assessed as reduction in cell viability incubated for 3 days by Cell Titer Blue assay. The format is functional, cell-based. The following applies: time 3.0 day. In general terms: The colour change of resazurin is a common sign of viable cells or microbes.
The next series relates to Raji. Nature of the series: Antiproliferative activity against human Raji assessed as reduction in cell viability incubated for 3 days by Cell Titer Blue assay. The format is functional, cell-based. To be noted: time 3.0 day.
The subject of a further series is NOMO-1. Nature of the series: Antiproliferative activity against human NOMO1 assessed as reduction in cell viability incubated for 3 days by Cell Titer Blue assay. The format is functional, cell-based. To be noted: time 3.0 day.
A short description of series [1]: Terminal half-life in mouse at […] mg/kg, iv formulated with 20 % HPBCD in water/ […]% HCl. The following applies: in vivo, read-out: beta t1/2 (converted). The format is ADME, organism-based.
Series [2] concerns AMO1. In words: Antitumor activity against human AMO1 xenografted in CB-17 SCID mouse assessed as tumor growth inhibition at 12.5 mg/kg, iv administered weekly for upto week 4 measured post last dose measured on day 10. To be noted: time 4 weeks, read-out: TGI. The format is functional. In short, it runs like this: (§1)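 Female CB-17 SCID mice, 6−7 weeks old. 5 × 10⁶ AMO-1 cells in growth medium/Matrigel 50:50 injected subcutaneously in the right flank. Randomised at about 200 mm³, n = 8 to 10 per group. Dosed iv in 20% HPbCD–25 mM HCl, daily for 5 days or weekly for 4 weeks. Calipers 2−3 times weekly; volume = length × width²/2. TGI computed from median change in volume versus control; delay judged at median volume 500 mm³.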
In general terms: Xenograft models place foreign cells or tissue in a host animal.

Series [3] concerns AMO1. Nature of the series: Antitumor activity against human AMO1 xenografted in CB-17 SCID mouse assessed as maximum tumor growth inhibition at […] mg/kg, iv administered for 5 consecutive days measured post-last dose. The class given is functional. More on the design: scale not given: the % may be the effect or the level left. The following applies: time 5 day.
The subject of a further series is HL-60. Nature of the series: Antiproliferative activity against human HL60 assessed as reduction in cell viability incubated for 3 days by Cell Titer Blue assay. The format is functional, cell-based. The following applies: time 3.0 day.
For another series, the system named is NCI-H929. In words: Induction of apoptosis in human H929 cells assessed as induction of PARP cleavage incubated for 6 hrs by immunodetection analysis. The class given is functional, cell-based. The following applies: dose 1-3000 nM. In outline:
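H929 cells in RPMI 1640 with 10% FBS were seeded at 2 × 10⁶ cells per 35 mm dish. After 24 h they were exposed to compound for 6 h, then lysed (Hepes pH 7.4, KCl, MgCl₂, EDTA, 1% NP40). 5 μg lysate was assayed for cleaved PARP with the MSD apoptosis panel, read as RLU. Two independent biological experiments.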

Series [4] addresses Apoptosis regulator Bcl-2 (Homo sapiens) (UniProt P10415). In words: Displacement of Bax BH3 domain from FLAG-tagged Bcl-2 (unknown origin) expressed in human Hela cells at 30 to 300 nM incubated for 2 hrs by immunoprecipitation assay. The format is cell-based. To be noted: dose 30-300 nM. In outline: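 HeLa cells in DMEM with 10% FCS were transiently transfected with Flag-tagged Mcl-1, Bcl-xL or Bcl-2 vectors. 24 h later they were treated for 2 h and lysed (Hepes pH 7.5, 150 mM KCl, MgCl₂, EDTA, 0.4% Triton X100). Cleared lysates were immunoprecipitated with anti-Flag M2 beads. Inputs and IPs were immunoblotted for endogenous Bax, Bak and Flag.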

For series [5], the system named is AMO1. In words: Antitumor activity against human AMO1 xenografted in CB-17 SCID mouse assessed as tumor regression at 12.5 mg/kg, iv administered for 5 consecutive days and observed upto day 35 post last dose. The format is functional, organism-based. To be noted: time 35.0 day. In outline:
as §1

Series [6] in a line: Clearance in mouse at […] mg/kg, iv formulated with 20 % HPBCD in water/ […]% HCl. The format is ADME, organism-based. The following applies: in vivo.
The subject of another series is MINO. Nature of the series: Antiproliferative activity against human Mino assessed as reduction in cell viability incubated for 3 days by Cell Titer Blue assay. The following applies: time 3.0 day. The format is functional.
In another series the test system is PL21. In words: Antiproliferative activity against human PL21 assessed as reduction in cell viability incubated for 3 days by Cell Titer Blue assay. To be noted: time 3.0 day. The format is functional.
The nature of series [7]: Plasma protein binding in human assessed as unbound fraction. The format is ADME, cell-free.
Series [8] concerns AMO1. In words: Antitumor activity against human AMO1 xenografted in CB-17 SCID mouse assessed as maximum tumor growth inhibition at 12.5 mg/kg, iv administered for 5 consecutive days measured post-last dose. The class given is functional. More on the design: scale not given: the % may be the effect or the level left. The following applies: time 5 day. In outline: as §1

The source made the active and inactive calls. The rule behind the calls is not given here.

Chain of Apoptosis regulator Bcl-2 (Homo sapiens) (P10415 whole entry, the tested form may be a part): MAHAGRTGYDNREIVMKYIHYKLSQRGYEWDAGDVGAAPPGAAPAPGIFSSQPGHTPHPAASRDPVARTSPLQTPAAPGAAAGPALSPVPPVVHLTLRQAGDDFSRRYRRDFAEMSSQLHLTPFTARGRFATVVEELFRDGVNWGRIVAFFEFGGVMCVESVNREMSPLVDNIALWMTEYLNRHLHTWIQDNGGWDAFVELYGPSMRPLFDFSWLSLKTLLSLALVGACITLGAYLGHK

As to `COc1ccccc1-c1nccc(COc2ccccc2C[C@@H](Oc2ncnc3sc(-c4ccc(F)cc4)c(-c4ccc(OCCN5CCN(C)CC5)c(Cl)c4C)c23)C(=O)O)n1`, the outcome in the series with SU-DHL-1, in the series with Raji, in the series with NOMO-1, in the series on HL-60, with AMO1 [5] and in the series on MINO was Active. Further, the outcome in the series on PL21 was Active. For the same compound, the half-life in [1] is 5 h. In the series on AMO1 [2], the inhibition in vivo at 12.5 mg/kg was determined as 108%. The results for the Activity in the series with AMO1 [3], in the series on NCI-H929 and in the series with AMO1 [8] were 115.8%, “Dose-dependent effect” and 162.8%, respectively. Besides, the result in series [4] was inactive. Besides, in series [6], the clearance (as a rule, the volume of plasma or blood freed of the substance per unit of time) was 5.3 mL/min/kg. In addition, the Fu in series [7] is on record as 0.05%.
